Screening results: PubChem, several laboratories
Most compounds without a hit are left out; they make up all but 4% or so of the library.
ABHD5-PLIN5 inh: ABHD5-PLIN5 interaction inhibitors, primary screen, cell lysate, split luciferase complementation, luminescence | Perilipin-5 (Homo sapiens) + 1-acylglycerol-3-phosphate O-acyltransferase ABHD5 (Homo … | Split G. princeps luciferase complementation, 4 h | inhibition, % at 4 µM | actives 0.78% (n = 360,000);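 active = inhibition above the mean inhibition across every tested compound plus 3 SD, cut at about 22% in these data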
Target sequence (Q00G26 whole entry, looked up): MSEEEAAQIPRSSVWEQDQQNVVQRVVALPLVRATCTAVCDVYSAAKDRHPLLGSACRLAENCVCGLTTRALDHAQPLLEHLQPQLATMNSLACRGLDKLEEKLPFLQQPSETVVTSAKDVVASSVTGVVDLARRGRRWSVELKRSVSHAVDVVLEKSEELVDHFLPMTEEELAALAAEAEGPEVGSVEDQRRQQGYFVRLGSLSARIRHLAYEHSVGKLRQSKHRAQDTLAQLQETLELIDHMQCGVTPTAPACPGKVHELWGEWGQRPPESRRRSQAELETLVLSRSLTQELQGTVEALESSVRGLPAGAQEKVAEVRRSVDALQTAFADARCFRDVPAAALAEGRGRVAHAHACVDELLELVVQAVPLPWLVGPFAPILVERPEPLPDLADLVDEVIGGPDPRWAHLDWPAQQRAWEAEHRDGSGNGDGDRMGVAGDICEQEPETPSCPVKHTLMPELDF
Target sequence (Q8WTS1 whole entry, looked up): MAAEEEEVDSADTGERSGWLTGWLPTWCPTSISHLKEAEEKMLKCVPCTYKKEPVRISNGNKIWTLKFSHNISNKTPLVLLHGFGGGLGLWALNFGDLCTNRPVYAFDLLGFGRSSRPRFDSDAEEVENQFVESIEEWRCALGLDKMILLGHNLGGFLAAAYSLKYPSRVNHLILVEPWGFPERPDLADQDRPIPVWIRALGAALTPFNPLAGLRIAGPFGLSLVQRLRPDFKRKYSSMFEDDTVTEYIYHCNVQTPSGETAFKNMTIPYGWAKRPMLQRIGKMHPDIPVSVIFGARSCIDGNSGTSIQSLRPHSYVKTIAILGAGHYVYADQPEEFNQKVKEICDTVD
Mdm2-MdmX inh: inhibitors of human Mdm2-MdmX association, primary screen, cell-based, luminescence, split luciferase, SaOS-2, uHTS. Protein Mdm4 (Homo sapiens) + E3 ubiquitin-protein ligase Mdm2 (Homo sapiens), …. SaOS-2 split-luciferase Mdm2/MdmX complementation. inhibition, % at 8 µM. actives 3% (n = 330,000). AID 485346, 2010;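 active = inhibition of at least 50% at 8 µM in the primary screen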
UPR XBP1 act: activators of adaptive XBP1 UPR arm, primary screen, cell-based, CHO-XBP1 luciferase reporter, luminescence, uHTS; actives 0.33% (n = 330,000); AID 463104, 2010; IRE1-XBP1 UPR activation; percent of tunicamycin response, DMSO as zero; activation, % at 20 µM;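 active = versus positive control, 20 µM dose yields 30% or more activation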
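Material: CHO-XBP1 cells stably carrying IRE1-XBP1-driven luciferase reporter / Amount: 1000 cells per well / Compound: 20 µM, 1% DMSO / Times: 6 h treatment, 37 °C / Detection: luciferase luminescence / Measure: % activation of reporter signal versus tunicamycin and DMSO controls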
CHOP UPR activ: activators of apoptotic CHOP UPR arm, primary screen, cell-based, CHO-CHOP luciferase reporter, luminescence, uHTS | UPR activation; percent of tunicamycin response over DMSO baseline | AID 449763, 2010 | activation, % at 10 µM | actives 0.34% (n = 330,000);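 active = at 10 µM dose, activation of 40% or more, normalized to positive control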
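Assay system: CHO-CHOP cells, stable luciferase reporter of PERK-eIF2a-CHOP signalling / Buffer or medium: F12 plus 10% serum / Compound dosing: one dose, 10 µM in 0.5% DMSO / Times: 6 h compound treatment, 37 °C / Technique: luciferase luminescence / Read-out: % reporter activation, DMSO baseline versus tunicamycin full activation / Benchmarks: tunicamycin and DMSO controls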
Exocytosis inh: LAMP-1 surface exposure blockers, TALL-104 cells – cell-based, flow cytometry, MLPCN library, primary screen; TALL-104 LAMP-1 surface exposure; cells stimulated with thapsigargin and PMA; inhibition, % at 10 µM; actives 0.66% (n = 360,000); AID 651702, 2012;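 active = inhibition above about 55%, limit read from the data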
XBP1 UPR conf: IRE1-XBP1 UPR arm activators, confirmation, cell-based, CHO-XBP1 luciferase reporter, luminescence, single concentration | shares compounds with UPR XBP1 act | activation, % at 20 µM | actives 63% (n = 1,000) | AID 485299, 2010;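 active = reporter signal at least 30% of the positive control's activation in two or more of four replicate wells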
Mdm2 MdmX conf: Mdm2-MdmX complex disruptors, retested hits, confirmation, luminescence, single concentration; shares compounds with Mdm2-MdmX inh; Mdm2-MdmX binding, luminescent assay; inhibition, % at 8 µM; actives 55% (n = 10,000); in the data active = inhibition above about 40%
FLuc counter: full-length luciferase signal inhibition, confirmation, counter-screen for Mdm2/MdmX interaction inhibitor project, cell-based, single concentration, SaOS-2 | shares compounds with Mdm2-MdmX inh | SaOS-2 full-length luciferase counterscreen, luminescence | inhibition, % at 8 µM | actives 77% (n = 6,200);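 active = mean inhibition at 8 µM reaching about 37%, which flags the compound as non-specific, limit read from the data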;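 note: p53-null SaOS-2 cells with luciferase driven by a doxycycline-inducible promoter; compound on cells about two nights before reading with doxycycline added after day one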
Exocytosis CP01: inhibitors of lytic granule exocytosis, confirmation, TALL-104 cells, flow cytometry, Cherry Pick01. actives 11% (n = 1,500). shares compounds with Exocytosis inh. AID 651954, 2012. inhibition, % at 10 µM. LAMP-1 externalization; stimulated with PMA plus thapsigargin; in the data active = inhibition above about 60%
Hits are given with their value; 0 = inactive; - = not tested or not shown.

SMILES | ABHD5-PLIN5 inh | Mdm2-MdmX inh | UPR XBP1 act | CHOP UPR activ | Exocytosis inh | Mdm2 MdmX conf | FLuc counter | others
Cc1cc(Br)ccc1NC(=O)CCS(=O)(=O)c1cccc2nonc12 | 0 | 0 | 0 | 0 | 0 | - | -
COc1cc2ncnc(NCc3ccco3)c2cc1OC | 0 | 0 | 0 | 0 | 0 | - | -
COc1ccc(-c2cc3c(=O)n(CC(=O)NCc4ccc(F)cc4)ncn3n2)cc1 | 0 | 86 | 0 | 0 | 0 | 0 | -
OCCN1CCN(C2Cc3cc(Cl)ccc3Sc3ccc(Cl)cc32)CC1 (centres undefined) (tested in a mixture with another compound) | 23 | 59 | 0 | 0 | 0 | 0 | -
CCCCn1ccc(=O)c2c(C(F)(F)F)nccc21 | 0 | 0 | 0 | 0 | 0 | - | -
COC(=O)c1ccc(N2CCCCC2)c(NS(=O)(=O)c2ccc(C)cc2)c1 | 0 | 65 | 0 | 0 | 0 | 57 | 62
C[n+]1c2n(c3ccccc31)N=C(c1ccc(Cl)cc1)CS2 | 0 | 0 | 0 | 0 | 0 | - | -
CCN(CC)C(=O)[C@H]1CC(CC(=O)NCCC2=CCCCC2)C(=O)N2CCc3c([nH]c4ccccc34)[C@]12C (some centres undefined) | 0 | 0 | 0 | 0 | 0 | - | -
CCN(CC)S(=O)(=O)c1ccc(N/N=C(\C)c2ccc(OC)cc2O)nc1 | 0 | 57 | 0 | 0 | 0 | 0 | -
O=[N+]([O-])c1ccc(S(=O)(=O)Nc2ccncc2)cc1 | 0 | 50 | 0 | 0 | 0 | 0 | -
CCN(CC)CCNC(=O)c1ccc(NC(=O)c2ccc(S(=O)(=O)N3CCCCCC3)cc2)cc1 | 0 | 0 | 0 | 0 | 0 | - | -
C=CCn1cnc2c(c1=O)c1nc3ccccc3nc1n2/N=C/c1cc(OC)c(OC)c(OC)c1 | 0 | 85.5 | 0 | 0 | 0 | 75.0 | 64.8
O=C(CCC(=O)N/N=C/c1ccc(Br)s1)NCc1ccccc1 | 0 | 0 | 0 | 0 | 0 | - | -
COc1ccc(-n2c(SCC(=O)Nc3nc(C)cs3)nnc2-c2ccoc2C)cc1 | 0 | 0 | 0 | 0 | 0 | - | -
Cc1ccc(NS(=O)(=O)c2cccc(C(=O)NNC(=O)c3ccco3)c2)c(C)c1 | 0 | 0 | 0 | 0 | 0 | - | -
CC(=O)Nc1cc(-c2ccc(C(=O)N3CCOCC3)cc2)cn2c(-c3ccc(C(C)=O)cc3)cnc12 | 0 | - | - | - | 0 | - | -
O=c1c(C(c2nnnn2C2CCCCC2)N2CCCCC2)coc2ccc(Cl)cc12 (centres undefined) | 0 | 52.7 | 0 | 0 | 0 | 0 | -
Brc1ccc2ncnc(Nc3ccc(N4CCOCC4)cc3)c2c1 | 0 | 62 | 0 | 0 | 0 | 66 | 0
COc1ccc(-c2nnc(Nc3nc4c(OC)cccc4s3)o2)c(OC)c1 | 0 | 68.0 | 0 | 0 | 0 | 58.2 | 47.7
COc1ccc(-c2cc3c(=O)n(CC(=O)NCc4ccc(Cl)cc4)ncn3n2)cc1 | 0 | 64 | 0 | 0 | 0 | 0 | -
O=C(CN1CCN(S(=O)(=O)c2ccc(Cl)cc2)CC1)NC1CCCC1 | 0 | 0 | 0 | 0 | 0 | - | -
c1ccc2[nH]cnc2c1 | 0 | 0 | 0 | 0 | 0 | - | -
CCN1C(=O)C(Cc2nc3ccccc3c(=O)n2-c2ccccc2)c2ccccc21 (centres undefined) | 0 | 0 | 0 | 0 | 0 | - | -
CCC(C)(C)c1ccc(OCCCC[n+]2ccc(C)cc2)c(C(C)(C)CC)c1 | - | 98 | 0 | 0 | - | 97 | 53
Cc1nnc(SCC(=O)N2CCCc3ccccc32)[nH]c1=O | 0 | 0 | 0 | 0 | 0 | - | -
SMILES | ABHD5-PLIN5 inh | Mdm2-MdmX inh | UPR XBP1 act | CHOP UPR activ | Exocytosis inh | Mdm2 MdmX conf | FLuc counter | others
CCOc1ccc(C(=O)NCC(=O)N2CCC3CCCCC3C2)cc1OCC (centres undefined) | 0 | 0 | 0 | 0 | 0 | - | -
NCCc1c(-c2ccccc2)n(-c2ccccc2)c2ccccc12 | 0 | 61 | 38 | 0 | 91 | 53 | 71 | XBP1 UPR conf=84;Exocytosis CP01=70
O=C(CNS(=O)(=O)c1ccccc1)Nc1ccc(C(F)(F)F)cc1 | 0 | 0 | 0 | 0 | 0 | - | -
CCOc1ccc(NC(=O)Nc2cccc(C(=O)O)c2)cc1 | 0 | 70 | 0 | 0 | 0 | 70 | 0
CN1Cc2c(N3CCOCC3)nc3sc(C(=O)c4ccc(Br)cc4)c(N)c3c2CC1(C)C | 0 | 91 | 38 | 0 | 61 | 61 | 84 | XBP1 UPR conf=63;Exocytosis CP01=75
CC1(c2ccccc2)ON(c2ccccc2C(F)(F)F)C1=O (centres undefined) | - | 0 | 0 | 0 | - | - | -
O=C1N(c2ccccc2C(F)(F)F)O[C@]1(c1ccccc1)C1CCCC1 | 0 | 79 | 0 | 0 | 0 | 53 | 50
COc1cc(Br)cc(/C=N/NC(=O)Cc2ccc(C(F)(F)F)cc2[N+](=O)[O-])c1O | 0 | 52 | 0 | 0 | 0 | 70 | 0
Fc1cccc(NC(=S)NCc2ccccc2Cl)c1 | 0 | 0 | 0 | 0 | 0 | - | -
Oc1c(I)cc(Cl)c2cccnc12 | 0 | 92 | 0 | 0 | 0 | 58 | 51
CC(=O)Nc1sc(NC(=O)c2ccc([N+](=O)[O-])cc2)nc1-c1cccs1 | 0 | 0 | 0 | 0 | 0 | - | -
COc1cccc(C(C[N+](=O)[O-])c2c(C)[nH]n(-c3ccccc3)c2=O)c1 (centres undefined) | 0 | 65 | 0 | 0 | 0 | 0 | -
Cn1cc(C(=O)c2ccc(Cl)cc2Cl)cc1C(=O)N/N=C(\N)COc1ccc(Cl)cc1Cl | 0 | 67 | 0 | 0 | 0 | 41 | 40
Cc1ccc(Nc2nc(NCc3ccco3)c3ccccc3n2)cc1 | 0 | 70 | 61 | 0 | 69 | 0 | - | XBP1 UPR conf=72;Exocytosis CP01=67
COc1ccc(C2=Nn3c([n+](C)c4ccccc43)SC2)cc1 | 0 | 60 | 0 | 0 | 0 | 0 | -
CN(C)S(=O)(=O)N1CCC(Oc2ccc(C(=O)NC3CCOC(C)(C)C3)cc2)CC1 (centres undefined) | 0 | 0 | 0 | 0 | 0 | - | -
COc1cc2c(c(OC)c1OC)C(=O)C(=Cc1ccccc1)O2 | 0 | - | - | - | 0 | - | -
COc1ccccc1CNC(=O)OCc1nccnc1C(=O)Nc1ccc(Br)cn1 | 0 | 55 | 0 | 0 | 0 | 0 | -
Cc1cc(C(C)(C)CC(C)(C)C)ccc1OCCOCC[N+](C)(C)Cc1ccccc1 | 0 | 100 | 0 | 0 | 0 | 96 | 54
Cc1cc(=O)oc2cc(NC(=O)c3cccc(Br)c3)ccc12 | 0 | 66 | 0 | 0 | 0 | 0 | -
CCOC(=O)C1=C(N)n2c(s/c(=C\c3cccs3)c2=O)=C(C(=O)OCC)C1c1cccs1 (centres undefined) | 0 | 61.7 | 0 | 0 | 0 | 50.3 | 79.3
